# Key:
# Format in all cases: functional
# SF-539 = assay: Cytotoxicity against human SF539 cells after 48 hrs by SRB assay; settings: SF-539, 48 h
# In short: (§1)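 Second-stage NCI-60 panel run by the NCI Developmental Therapeutics Program, covering nine tumour subpanels. Five concentrations were tested: 0.01, 0.1, 1, 10 and 100 μM. Percentage growth at each level was plotted against log10 drug concentration. GI50, TGI and LC50 were read from these dose-response curves. Subpanel MID values were divided into the full-panel MID to give selectivity ratios.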
# SK-OV-3 = assay: Cytotoxicity against human SKOV3 cells after 48 hrs by SRB assay; settings: SK-OV-3, 48 h; in short: as §1
# SNB-19 = assay: Cytotoxicity against human SNB19 cells after 48 hrs by SRB assay; settings: SNB-19, 48 h; in short: as §1
# HL-60(TB) = assay: Cytotoxicity against human HL-60(TB) cells after 48 hrs by SRB assay; settings: HL-60, 48 h
# In short: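 NCI Developmental Therapeutics Program 60-cell-line screen, second stage: cells exposed to five concentrations (0.01, 0.1, 1, 10 and 100 μM). Growth is plotted against log10 concentration for each line, and GI50, TGI and LC50 are read from the dose-response curves.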
# HOP-92 = assay: Cytotoxicity against human HOP92 cells after 48 hrs by SRB assay; settings: HOP-92, 48 h
# In short: (§2)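 NCI-60 human tumour cell panel screen, second stage, run by the NCI Developmental Therapeutics Program. Compounds were tested at five concentrations (0.01, 0.1, 1, 10 and 100 μM). Percentage growth was plotted against log10 concentration for each cell line. GI50, TGI and LC50 were taken from these dose-response curves.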
# CAKI-1 = assay: Cytotoxicity against human Caki1 cells after 48 hrs by SRB assay; settings: CAKI-1, 48 h; in short: as §2
# MOLT-4 = assay: Cytotoxicity against human MOLT4 cells after 48 hrs by SRB assay; settings: MOLT-4, 48 h; in short: as §1
# MDA-MB-435 = assay: Cytotoxicity against human MDA-MB-435 cells after 48 hrs by SRB assay; settings: MDA-MB-435, 48 h; in short: as §1
# NCI/ADR-RES = assay: Cytotoxicity against human NCI/ADR-RES cells after 48 hrs by SRB assay; in short: as §1
# SK-MEL-2 = assay: Cytotoxicity against human SK-MEL-2 cells after 48 hrs by SRB assay; settings: SK-MEL-2, 48 h; in short: as §1
# NCI-H322M = assay: Cytotoxicity against human NCI-H322M cells after 48 hrs by SRB assay; in short: as §1
# [1] = Cytotoxicity against human melanoma cells assessed as growth inhibition after 48 hrs by SRB assay; settings: Melanoma cell
# In short: (§3)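 Values come from the NCI-60 five-dose panel (0.01–100 µM). The subpanel MID is the mean GI50 over the lines of that tumour subpanel. The selectivity ratio is the full-panel MID divided by the subpanel MID; 3–6 is rated moderate and >6 high.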
# [2] = Cytotoxicity against human ovarian cancer cells assessed as growth inhibition after 48 hrs by SRB assay; settings: Cancer cell lines; in short: as §3
# HT-29 = assay: Cytotoxicity against human HT-29 cells after 48 hrs by SRB assay; settings: HT-29, 48 h; in short: as §2
# COLO 205 = assay: Cytotoxicity against human COLO205 cells after 48 hrs by SRB assay; settings: COLO 205, 48 h; in short: as §2
# [3] = Cytotoxicity against human CNS cancer cells assessed as growth inhibition after 48 hrs by SRB assay; settings: Cancer cell lines
# In short: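 NCI-60 five-dose data (0.01–100 μM) were grouped by tumour subpanel. A subpanel mean (MID) of GI50 was computed for the CNS cancer lines. A selectivity ratio was obtained as full-panel MID divided by subpanel MID: 3–6 counts as moderate, >6 as high.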
# SF-295 = assay: Cytotoxicity against human SF295 cells after 48 hrs by SRB assay; settings: SF-295, 48 h; in short: as §1
# TK-10 = assay: Cytotoxicity against human TK10 cells after 48 hrs by SRB assay; settings: TK-10, 48 h
# In short: (§4)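 NCI-60 five-dose study run by NCI DTP at 0.01, 0.1, 1, 10 and 100 µM. Percentage growth at each level was plotted against log10 concentration for each line, and GI50, TGI and LC50 were read from the dose-response curves.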
# OVCAR-3 = assay: Cytotoxicity against human OVCAR3 cells after 48 hrs by SRB assay; settings: OVCAR-3, 48 h; in short: as §1
# IGROV-1 = assay: Cytotoxicity against human IGROV1 cells after 48 hrs by SRB assay; settings: IGROV-1, 48 h; in short: as §2
# PC-3 = assay: Cytotoxicity against human PC3 cells after 48 hrs by SRB assay; settings: PC-3, 48 h; in short: as §1
# RPMI-8226 = assay: Cytotoxicity against human RPMI8226 cells after 48 hrs by SRB assay; settings: RPMI-8226, 48 h; in short: as §1
# HCT-116 = assay: Cytotoxicity against human HCT116 cells after 48 hrs by SRB assay; settings: HCT-116, 48 h; in short: as §2
# SK-MEL-28 = assay: Cytotoxicity against human SK-MEL-28 cells after 48 hrs by SRB assay; settings: SK-MEL-28, 48 h; in short: as §1
# T47D = assay: Cytotoxicity against human T47D cells after 48 hrs by SRB assay; in short: as §4
# 786-0 = assay: Cytotoxicity against human 786-0 cells after 48 hrs by SRB assay; settings: 786-0, 48 h; in short: as §2
# OVCAR-4 = assay: Cytotoxicity against human OVCAR4 cells after 48 hrs by SRB assay; settings: OVCAR-4, 48 h; in short: as §1
# [4] = read-out: LC50 (the source's name)
structure (smiles),measurement,setting,value
CC(C)Sc1cc2c(c3nsnc13)C(=O)c1ccccc1C2=O,GI50,SF-539,1730 nM
same,LC50,SF-539,7140 nM
same,TGI,SF-539,3510 nM
same,GI50,SK-OV-3,2900 nM
same,LC50,SK-OV-3,36900 nM
same,TGI,SK-OV-3,12600 nM
same,GI50,SNB-19,3320 nM
same,LC50,SNB-19,36300 nM
same,TGI,SNB-19,13100 nM
same,GI50,HL-60(TB),230 nM
same,LC50,HL-60(TB),40800 nM
same,TGI,HL-60(TB),617 nM
same,GI50,HOP-92,320 nM
same,LC50 (concentration giving 50% net cell kill),HOP-92,14500 nM
same,TGI,HOP-92,2180 nM
same,GI50,CAKI-1,590 nM
same,LC50 (concentration causing 50% net cell kill),CAKI-1,9080 nM
same,TGI,CAKI-1,2590 nM
same,GI50,MOLT-4,180 nM
same,LC50,MOLT-4,> 100000 nM
same,TGI,MOLT-4,490 nM
same,GI50,MDA-MB-435,200 nM
same,LC50,MDA-MB-435,740 nM
same,TGI,MDA-MB-435,390 nM
same,GI50,NCI/ADR-RES,520 nM
same,LC50 (concentration killing 50% of cells),NCI/ADR-RES,> 100000 nM
same,TGI,NCI/ADR-RES,3200 nM
same,GI50,SK-MEL-2,990 nM
same,LC50,SK-MEL-2,5870 nM
same,TGI,SK-MEL-2,2420 nM
same,GI50,NCI-H322M,2850 nM
same,LC50 (concentration causing 50% net cell kill),NCI-H322M,38700 nM
same,TGI,NCI-H322M,11000 nM
same,GI50,[1],1120 nM
same,GI50,[2],1080 nM
same,GI50,HT-29,12200 nM
same,LC50,HT-29,92700 nM
same,TGI,HT-29,33600 nM
same,GI50,COLO 205,13300 nM
same,LC50,COLO 205,51000 nM
same,TGI,COLO 205,20600 nM
same,GI50,[3],1790 nM
same,GI50,SF-295,1880 nM
same,LC50,SF-295,9830 nM
same,TGI,SF-295,4300 nM
same,GI50,TK-10,5680 nM
same,LC50 (concentration killing 50% of cells),TK-10,87600 nM
same,TGI,TK-10,18000 nM
same,GI50,OVCAR-3,250 nM
same,TGI,OVCAR-3,638 nM
same,CC50,OVCAR-3; [4],2980 nM
same,GI50,IGROV-1,960 nM
same,LC50,IGROV-1,9180 nM
same,TGI,IGROV-1,3010 nM
same,GI50,PC-3,250 nM
same,LC50 (concentration killing 50% of cells),PC-3,75400 nM
same,TGI,PC-3,1380 nM
same,GI50,RPMI-8226,290 nM
same,LC50,RPMI-8226,> 100000 nM
same,TGI,RPMI-8226,1780 nM
same,GI50,HCT-116,290 nM
same,TGI,HCT-116,1010 nM
same,CC50,HCT-116; [4],4220 nM
same,GI50,SK-MEL-28,2720 nM
same,TGI,SK-MEL-28,5990 nM
same,CC50,SK-MEL-28; [4],18800 nM
same,GI50,T47D,380 nM
same,LC50 (concentration killing 50% of cells),T47D,9110 nM
same,TGI,T47D,2150 nM
same,GI50,786-0,2750 nM
same,LC50 (concentration killing 50% of cells),786-0,34900 nM
same,TGI,786-0,8140 nM
same,GI50,OVCAR-4,360 nM
same,LC50,OVCAR-4,3670 nM
same,TGI,OVCAR-4,1340 nM

# — ChEMBL document CHEMBL3621107, “Ring fusion strategy for synthesis and lead optimization of sulfur-substituted anthra[1,2-c][1,2,5]thiadiazole-6,11-dione derivatives as promising scaffold of antitumor agents” (Eur J Med Chem, 2015)
